Xi reactivation: X-chromosome reactivation activator | XiGFP mouse fibroblasts, % GFP-positive cells imaging, 3 d; cells co-treated with 5-aza-dC sensitizer; scaled so ellipticine positive control = 100% | activation, % at 7.58 µM | hit rate 0.055% among 360,000 | AID 743238;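 active means mean normalized replicate activation at least 10% and every replicate at or above 10%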;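 further: 0% = median of on-plate neutral control wells and 100% = ellipticine 6 µM median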
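Material: XiGFP fibroblasts, SV40-immortalized; Buffer or medium: DMEM containing 5-aza-dC; Compound dosing: single point; Times: 3 days compound exposure.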
Arrestin-AP2 inh: human beta-arrestin and AP2 interaction inhibition; hit rate 0.31% among 340,000; FITC-arrestin peptide / GST-AP2 beads, flow cytometry; AP2 beta2 appendage carries R879A mutation; inhibition, % at 10 µM;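 active means inhibition above a set limit, near 3 SD of compounds lacking own fluorescence, cut at about 54% in these data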;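 further: plate controls were DMSO wells for no effect and 5 µM unlabelled arrestin peptide for full effect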
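System: GST-AP2 R879A glutathione beads; medium: PBS, Tween 20 0.05%, BSA 0.1%; reagent: fluorescein-tagged arrestin peptide at 50 nM final; schedule: pre-incubation 12 min, peptide binding 1 h, room temperature; detection: flow cytometry, FL1 (488/535 nm); read-out: inhibition as reduced fluorescein signal on beads, percent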
T cell modulator: T cell immune modulators affecting CD8 T cell-vesicle binding. 2C CD8+ T cell-vesicle binding, flow cytometry; hits give low values. response (vesicle binding), % at 7 µM. hit rate 0.068% among 330,000;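 active means response, share of CD8 T cells binding vesicles, and their 90th percentile fluorescence all below set limits, cut at about 80% in these data, passing the limit was not always enough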;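 further: values below 100% mean blocked vesicle binding to the CD8+ T cells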
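Incubation: binding step 1.5 h, 37 °C, antibody labelling 20 min, ice; system: murine 2C transgenic CD8+ T lymphocytes; technique: cytometric PE anti-B7-1 and Alexa647 anti-CD8 signals after 1% paraformaldehyde fixation; also added: QL9-charged Drosophila Ld/ICAM-1/B7-1 vesicles; control set: naked versus QL9-loaded vesicles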
V-ATPase pH: yeast V-ATPase proton transport regulation by pHLuorin; S. cerevisiae, pHLuorin cytosolic pH fluorescence; response, % at 10 µM; hit rate 0.37% among 350,000; in the data active means response mostly above about 7.3%, no sharp cut-off; inactive means mostly below about 5.4%; further: actives read high
NTR1 ag: activates human neurotensin receptor 1; P30989; NTR1-U2OS beta-arrestin-GFP spot imaging, agonist mode; activation, % at 20 µM; hit rate 0.17% among 330,000; AID 493036;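 active means activation at or above 40% of the spot to cytoplasm intensity ratio, with at least 20 cells analyzed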;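 further: 0% = DMSO without peptide and 100% = 100 nM NTR1 peptide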
Target sequence (P30989 whole entry, looked up): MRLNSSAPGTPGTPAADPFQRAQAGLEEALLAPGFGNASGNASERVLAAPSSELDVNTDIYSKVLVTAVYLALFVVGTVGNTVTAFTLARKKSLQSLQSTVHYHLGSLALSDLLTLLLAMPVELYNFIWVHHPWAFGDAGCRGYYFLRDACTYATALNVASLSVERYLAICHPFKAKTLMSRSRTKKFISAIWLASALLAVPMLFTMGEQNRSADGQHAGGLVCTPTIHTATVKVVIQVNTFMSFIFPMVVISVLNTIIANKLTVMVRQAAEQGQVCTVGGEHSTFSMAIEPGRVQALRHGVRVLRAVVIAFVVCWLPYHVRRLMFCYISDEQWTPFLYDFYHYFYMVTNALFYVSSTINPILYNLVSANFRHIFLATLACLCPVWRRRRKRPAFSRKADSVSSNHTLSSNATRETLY
MIN6 prolif: inducers of beta-cell replication in MIN6 cells; MIN6 cells proliferation, ATPlite luminescence, 48 h; cells starved in 0.2% serum; 100% = growth in 10% serum; proliferation, % at 10 µM; hit rate 0.29% among 330,000; AID 2380;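 active means compounds whose signal lies at least 3.5 SD above the mean of all wells on their plate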;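 further: 0% = DMSO-treated cells in low-serum medium and 100% = 10% serum control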
NTR1 ag confirm: confirmation of agonists of human NTR1; shares compounds with NTR1 ag; NTR1-U2OS beta-arrestin-GFP translocation imaging; activation, % at 20 µM; hit rate 38% among 480;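 active means mean activation at 20 µM of at least 40%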;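 further: 0% = DMSO without peptide and 100% = 100 nM NTR1 peptide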
* hit, by the source's call; . = no result shown. The list is not random: actives were taken first. Their share in the collection is about 0.89%.

SMILES	Xi reactivation	Arrestin-AP2 inh	T cell modulator	V-ATPase pH	NTR1 ag	MIN6 prolif	NTR1 ag confirm
C[C@H](NC(=O)c1nc[nH]c1C(=O)N[C@@H](Cc1ccccc1)C(=O)OC(C)(C)C)C(=O)OCc1ccccc1	0	0	342	3	41*	-9	14
COc1cc2c(cc1NC(=O)COC(=O)[C@@H](NS(=O)(=O)c1ccccc1)C(C)C)oc1ccccc12	.	-5	0	2	1	-3	.
Cc1noc(C)c1S(=O)(=O)Nc1ccc2c(c1)CC(=O)N([C@H](C)CO)C[C@H](C)[C@@H](CN(C)C(=O)Nc1ccc(C(F)(F)F)cc1)O2	0	.	.	.	.	.	.
COc1ccc(Cn2c(SCc3ccc(C)cc3)nc3cc(OC)c(OC)cc3c2=N)cc1Cl	.	8	525	4	54*	-6	64*
Cc1ccc(NC(=O)c2ccc(Nc3c([N+](=O)[O-])cc([N+](=O)[O-])cc3[N+](=O)[O-])cc2)cc1	1	-7	184	0	46*	-3	22
C=CCn1c(=NC(=O)c2cccc(N3C(=O)CCC3=O)c2)sc2cccc(OC)c21	1	7	191	4	47*	-4	54*
CCOC(=O)c1sc(Nc2nc3c(OC)cccc3s2)nc1C	.	20	504	-2	55*	-6	26
C/C=C/c1cnc2c(c1)C(=O)N([C@H](C)CO)C[C@H](C)[C@H](CN(C)C(=O)C1CC1)O2	0	.	.	.	.	.	.
CC1=NOC(=O)/C1=C\c1ccc(-c2cc(Cl)ccc2Cl)o1	.	3	210	7	44*	-5	65*
C[C@H](CO)N1C[C@H](C)[C@H](CN(C)C(=O)C2CCC2)Oc2ncc(-c3ccncc3)cc2C1=O	0	.	.	.	.	.	.
CCSc1ccc2c(c1)N(CCCN1CCN(C)CC1)c1ccccc1S2	0	2	523	4	43*	-8	9
CCOc1cc(/C=C\[N+](=O)[O-])ccc1OCC(=O)Nc1ccccc1C	.	5	267	-5	45*	-3	51*
O=C(NCc1ccc2c(c1)OCO2)c1ccc2c(c1)OCO2	2	1	146	-7	3	0	.
O=C1c2ccccc2C(=O)c2c(NCc3cccnc3)cccc21	.	6	246	-2	-4	-3	.
O=C(NC(=S)Nc1nc2c(s1)CCCC2)c1ccc(C(=O)c2ccccc2)cc1	1	-1	491	6	5	-1	.
CC(C)NC(=O)N(C)C[C@H]1OCCCC[C@H](C)Oc2ccc(NC(=O)CCC(F)(F)F)cc2C(=O)N([C@H](C)CO)C[C@@H]1C	0	.	.	.	.	.	.
COc1ccc(CN(C)C[C@H]2OCCCC[C@H](C)Oc3ccc(NC(=O)c4ccccc4)cc3C(=O)N([C@@H](C)CO)C[C@H]2C)cc1	0	.	.	.	.	.	.
Cc1cc(N2CCOCC2)ccc1/C=C\[N+](=O)[O-]	1	5	147	4	40*	-6	77*
COc1ccc(-n2ncc3c(N4CCN(Cc5ccccc5)CC4)ncnc32)cc1	0	-8	706	-4	67*	-5	56*
COc1ccc2[nH]c3c(N4CCC(O)(c5cccc(C(F)(F)F)c5)CC4)ncnc3c2c1	.	33	175	1	49*	-3	8
Cn1cnc(S(=O)(=O)N2CC[C@@H]3[C@@H](CO)Nc4ccc(-c5ccccc5)cc4[C@@H]32)c1	0	.	.	.	.	.	.
CC1=C(C(=O)OC2CCCCCCC2)C(c2cc3c(cc2Br)OCO3)CC(=O)N1 (centres undefined)	.	13	614	-1	44*	-6	42*
CCOC(=O)c1ccc(NC(=O)c2nc[nH]c2C(=O)N[C@@H](C)C(=O)OC(C)(C)C)cc1	0	-1	600	-2	43*	-8	40
CCCC(=O)NC(=S)Nc1cccc(Cl)c1N1CCCC1	0	15	412	2	51*	-7	15
C/C=C/c1ccc2c(c1)O[C@H](CN(C)C(=O)C1CC1)[C@H](C)CN([C@H](C)CO)S2(=O)=O	-1	.	.	.	.	.	.
SMILES	Xi reactivation	Arrestin-AP2 inh	T cell modulator	V-ATPase pH	NTR1 ag	MIN6 prolif	NTR1 ag confirm
CCc1ccc(NC(=O)COc2ccc(/C=C(/C#N)c3nc4ccccc4[nH]3)cc2OC)cc1	0	14	189	-13	52*	-6	-1
Oc1ccc(-c2nc3c4c(ncn3n2)-c2ccccc2CC42CCCC2)cc1	.	28	195	-2	46*	-6	32
COc1ccc(Cl)cc1Nc1nc2ccc(C)cc2n2cnnc12	0	36	272	1	46*	-2	31
O=C(Nc1cccc(S(=O)(=O)N2CCCCC2)c1)c1ccc2c(=O)n3c(nc2c1)CCCCC3	0	-10	231	3	43*	-2	26
COc1ccc(Cn2c(-c3ccc(C)cc3)nc3c(c(=O)c4ccccc4n3C)c2=O)cc1	0	.	475	0	41*	0	23
COc1ccc(CNCC(O)COc2ccc(C(C)(C)c3ccccc3)cc2)cc1 (centres undefined)	0	30	200	-3	50*	-7	6
COC(=O)C[C@@H]1CC[C@H](NS(=O)(=O)c2ccc(OC)cc2)[C@@H](CO)O1	-1	.	.	.	.	.	.
CC1=NNC(=O)/C1=C\c1cn(-c2ccccc2)nc1-c1cccs1	1	-3	141	4	83*	-6	96*
Cc1nnsc1C(=O)Nc1ccc(Cl)cc1	.	-6	287	-2	1	0	.
O=C(Nc1nc(-c2cc3ccccc3o2)cs1)c1ccc(S(=O)(=O)N2CCCC2)cc1	0	13	362	1	5	-6	.
COc1cc2c(cc1NC(=O)CCC(=O)O)oc1ccccc12	0	24	229	0	-1	-2	.
CO[C@H]1CC[C@H]2CCN(C)C(=O)[C@@H](C)[C@H](OC)CN(C)C(=O)c3cc(C#N)ccc3OC[C@H]1O2	0	.	.	.	.	.	.
O=C(/C=C/c1ccc2c(c1)OCO2)NCCS(=O)(=O)N1CCN(c2ccccc2)CC1	0	.	.	2	.	.	.
O=C(COCC(=O)Nc1cccc(C(F)(F)F)c1)Nc1cccc(C(F)(F)F)c1	.	0	350	2	47*	-6	12
CC(C)C[C@@H](CO)N(Cc1ccccc1)S(=O)(=O)N(Cc1ccccc1)[C@H](CO)CC(C)C	.	7	522	-1	50*	-7	19

Compound activity (PubChem BioAssay)
